Assay results pooled from the literature.
BTK: Tyrosine-protein kinase BTK (BTK, Homo sapiens, UniProt Q06187)

COc1cccc(OC)c1-c1cc(C(=O)N[C@@H](CC(C)C)C(=O)O)nn1-c1ccnc2cc(Cl)ccc12  Emax (Neurotensin receptor type 1 (NTSR1, Homo sapiens, UniProt P30989); calcium signal, agonist; CHO): 63%
CC(C)C[C@H](NC(=O)[C@H](CC(C)C)NC(=O)CNC(=O)[C@H](C)NC(=O)[C@H](C)NC(=O)[C@H](CCCNC(=N)N)NC(=O)CNC(=O)CCCCNC(=O)CCCCNC(=O)CCCCNC(=O)[C@H](CCCCN)NC(=O)[C@H](Cc1ccc(O)cc1)NC(=O)CCc1c[nH]c2ccccc12)C(N)=O  Emax (Neuropeptides B/W receptor type 1 (NPBWR1, Homo sapiens, UniProt P48145); cAMP, agonist, TR-FRET): 94%
Nc1ncnc2occ(-c3ccc(NC(=O)Nc4cc(C(F)(F)F)ccc4F)cc3)c12  remaining signal (Cyclin-dependent kinase 11A (CDK11A, Homo sapiens, UniProt Q9UQ88); cell-free assay; 20 µM): 0.3%
CC(C)(C=C(C#N)C(=O)N1CCC[C@H]1Cn1nc(-c2ccc(Oc3ccccc3)cc2F)c2c(N)ncnc21)N1CCOCC1  kinact/KI (BTK; enzyme activity, inhibitor): 400000 M⁻¹ s⁻¹
COc1cc(Nc2cnc(C#N)c(O[C@H](C)CN(C)C)n2)ncc1-c1cnn(C)c1  remaining activity (Serine/threonine-protein kinase tousled-like 1 (TLK1, Homo sapiens, UniProt Q9UKI8); enzyme activity, inhibitor, radiometric; 1 µM): 95%
Cc1ccc(C(=O)Nc2ccc(CN3CCN(C)CC3)c(C(F)(F)F)c2)cc1C#Cc1cnc2cccnn12  remaining activity (Mitogen-activated protein kinase kinase kinase 19 (MAP3K19, Homo sapiens, UniProt Q56UN5); enzyme activity, inhibitor; 23.5 nM): 54%
COc1ccc(F)cc1C(=O)NCc1ccc(-c2nn([C@@H](C)C(F)(F)F)c(N)c2C(N)=O)cc1  koff (BTK; binding, SPR): 7.9e-05 s⁻¹
C=CC(=O)N1CCC[C@@H]1Cn1nc(-c2ccc(Oc3ccccc3)cc2F)c2c(N)ncnc21  KI (inactivation) (BTK; enzyme activity, inhibitor): 1.8 nM
